In brackets after ≈: the same amount, converted by molar mass.
Legend:
[1] = system: Acinetobacter baumannii; experiment: Antibacterial activity against efflux pump lacking Acinetobacter baumannii assessed as inhibition of bacterial growth; assay type: functional, organism-based
[2] = system: Escherichia coli; experiment: Antibacterial activity against efflux pump lacking Escherichia coli assessed as inhibition of bacterial growth; assay type: functional, organism-based
[3] = system: Acinetobacter baumannii; experiment: Antibacterial activity against wild type Acinetobacter baumannii assessed as inhibition of bacterial growth; assay type: functional, organism-based
[4] = system: Acinetobacter baumannii; experiment: Antibacterial activity against efflux pump lacking/recombinant OM pore producing Acinetobacter baumannii assessed as inhibition of bacterial growth; assay type: functional, organism-based
[5] = system: Escherichia coli; experiment: Antibacterial activity against Escherichia coli SQ110 DTC G2032A incubated for 24 hrs by twofold serial dilution method; assay type: functional
Method in brief: (§1)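 E. coli SQDTC (TolC-deficient, single rRNA operon) carrying LZD-resistant 23S rRNA substitutions. Compounds come from 10 mM DMSO stocks and are twofold serially diluted in 96-well plates.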

[6] = system: Escherichia coli; experiment: Antibacterial activity against Escherichia coli SQ110 DTC C2610A incubated for 24 hrs by twofold serial dilution method; assay type: functional; method in brief: as §1
[7] = system: Escherichia coli; experiment: Antibacterial activity against efflux pump lacking/recombinant OM pore producing Escherichia coli incubated for 24 hrs by twofold serial dilution method; assay type: functional
Method in brief: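 E. coli efflux-knockout/hyperporinated strain grown in M9 medium with 50 mM MOPS (pH 7.2) and 0.2% xylose. OM pore induced with 0.1% arabinose. Compounds come from 10 mM DMSO stocks and are twofold serially diluted in 96-well plates.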

[8] = system: Escherichia coli; experiment: Antibacterial activity against efflux pump lacking/recombinant OM pore producing Escherichia coli assessed as inhibition of bacterial growth; assay type: functional, organism-based
[9] = system: Escherichia coli; experiment: Antibacterial activity against wild type Escherichia coli assessed as inhibition of bacterial growth; assay type: functional, organism-based
[10] = system: Escherichia coli; experiment: Antibacterial activity against recombinant OM pore producing Escherichia coli assessed as inhibition of bacterial growth; assay type: functional, organism-based
[11] = system: Pseudomonas aeruginosa; experiment: Antibacterial activity against efflux pump lacking/recombinant OM pore producing Pseudomonas aeruginosa assessed as inhibition of bacterial growth; assay type: functional, organism-based
[12] = system: Acinetobacter baumannii; experiment: Antibacterial activity against efflux pump lacking/recombinant OM pore producing Acinetobacter baumannii incubated for 24 hrs by twofold serial dilution method; assay type: functional
Method in brief: (§2)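 MICs by twofold serial dilution in 96-well plates from 10 mM DMSO stocks. Cultures grown in the indicated media; for E. coli, A. baumannii and P. aeruginosa, inducers were 0.1% arabinose, 1% arabinose and 0.1 mM IPTG respectively.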

[13] = system: Acinetobacter baumannii; experiment: Antibacterial activity against recombinant OM pore producing Acinetobacter baumannii assessed as inhibition of bacterial growth; assay type: functional, organism-based
[14] = system: Pseudomonas aeruginosa; experiment: Antibacterial activity against recombinant OM pore producing Pseudomonas aeruginosa assessed as inhibition of bacterial growth; assay type: functional, organism-based
[15] = system: Pseudomonas aeruginosa; experiment: Antibacterial activity against efflux pump lacking/recombinant OM pore producing Pseudomonas aeruginosa incubated for 24 hrs by twofold serial dilution method; assay type: functional; method in brief: as §2
[16] = system: Pseudomonas aeruginosa; experiment: Antibacterial activity against efflux pump lacking Pseudomonas aeruginosa assessed as inhibition of bacterial growth; assay type: functional, organism-based
[17] = system: Escherichia coli; experiment: Antibacterial activity against Escherichia coli SQ110 DTC incubated for 24 hrs by twofold serial dilution method; assay type: functional; method in brief: as §2
[18] = system: Staphylococcus aureus; experiment: Antibacterial activity against Staphylococcus aureus ATCC 25923 incubated for 24 hrs by twofold serial dilution method; assay type: functional; method in brief: as §2
[19] = system: Pseudomonas aeruginosa; experiment: Antibacterial activity against wild type Pseudomonas aeruginosa assessed as inhibition of bacterial growth; assay type: functional, organism-based
[20] = system: Escherichia coli; experiment: Antibacterial activity against Escherichia coli SQ110 incubated for 24 hrs by twofold serial dilution method; assay type: functional; method in brief: as §2

SMILES	IC50 [1]	IC50 [2]	IC50 [3]	IC50 [4]	MIC [5]	MIC [6]	MIC [7]	IC50 [8]	IC50 [9]	IC50 [10]	IC50 [11]	MIC [12]	IC50 [13]	IC50 [14]	MIC [15]	IC50 [16]	MIC [17]	MIC [18]	IC50 [19]	MIC [20]
O=C1O[C@@H](CO)CN1c1ccc(-c2ccc(C(F)(F)F)cc2)c(F)c1	8 µM	4.1 µM	> 100 µM	3.9 µM	> 100 µM	> 100 µM	> 100 µM	2.9 µM	88.8 µM	35.3 µM	1.4 µM	6.25 µM	41.1 µM	> 100 µM	> 100 µM	8 µM	25 µM (≈ 8.88 µg/mL)	3.12 µM (≈ 1.11 µg/mL)	> 100 µM	100 µM (≈ 35.5 µg/mL)
CC(C(=O)NCC#Cc1ccc(N2C[C@H](CO)OC2=O)cc1F)N1CCNCC1 (stereo partly drawn)	> 100 µM	> 100 µM	> 100 µM	> 100 µM				> 100 µM	> 100 µM	> 100 µM	> 100 µM		> 100 µM	> 100 µM		> 100 µM			> 100 µM	
CSCC#Cc1ccc(N2C[C@H](CO)OC2=O)cc1F	> 100 µM	65.9 µM	> 100 µM	> 100 µM				47.8 µM	94.9 µM	35.1 µM	> 100 µM		> 100 µM	> 100 µM		> 100 µM			> 100 µM	
COCC#Cc1ccc(N2C[C@H](CO)OC2=O)cc1F	> 100 µM	80.3 µM	> 100 µM	> 100 µM				44 µM	74.9 µM	36.3 µM	> 100 µM		> 100 µM	> 100 µM		> 100 µM			> 100 µM	
CC(C)(C)OC(=O)N[C@@H](Cc1cccc(-c2ccc(N3C[C@H](CO)OC3=O)cc2F)c1)C(=O)O	> 100 µM	> 100 µM	> 100 µM	> 100 µM				> 100 µM	> 100 µM	> 100 µM	> 100 µM		> 100 µM	> 100 µM		> 100 µM			> 100 µM	
CC(C)(C)OC(=O)NNC(=O)C(CC#Cc1ccc(N2C[C@H](CO)OC2=O)cc1F)NC(=O)OC(C)(C)C (stereo partly drawn)	> 100 µM	13.3 µM	> 100 µM	> 100 µM				56.1 µM	> 100 µM	51.4 µM	> 100 µM		> 100 µM	> 100 µM		> 100 µM			> 100 µM	
C[n+]1ccccc1-c1ccc(-c2ccc(N3C[C@H](CO)OC3=O)cc2F)cc1	20.4 µM	3.1 µM	> 100 µM	10.2 µM				4.4 µM	72.6 µM	13.2 µM	1.2 µM		13.3 µM	15.9 µM		8.4 µM			> 100 µM	
CC(=O)N1CCN(CC#Cc2ccc(N3C[C@H](CO)OC3=O)cc2F)CC1	> 100 µM	> 100 µM	> 100 µM	> 100 µM				> 100 µM	> 100 µM	> 100 µM	> 100 µM		> 100 µM	> 100 µM		> 100 µM			> 100 µM	
O=C1O[C@@H](CO)CN1c1ccc(C#CCO)c(F)c1	> 100 µM	84 µM	> 100 µM	> 100 µM				43.6 µM	> 100 µM	> 100 µM	> 100 µM		> 100 µM	> 100 µM		> 100 µM			> 100 µM	
O=C1O[C@@H](CO)CN1c1ccc(-c2cccc3cc[nH]c23)c(F)c1	64.4 µM	21.6 µM	> 100 µM	62.1 µM				7.2 µM	77 µM	19.5 µM	> 100 µM		> 100 µM	> 100 µM		> 100 µM			> 100 µM	
